Assay results reported in ChEMBL document CHEMBL3286357, “Design, synthesis and pharmacological evaluation of novel substituted quinoline-2-carboxamide derivatives as human dihydroorotate dehydrogenase (hDHODH) inhibitors and anticancer agents” (Eur J Med Chem, 2014).

Legend:
[1] = Retention time of compound by HPLC analysis; type: physicochemical
A-375 [2] = test: Antiproliferative activity against human A375 cells at 0.01 ug/ml for 24 hrs by MTT assay; type: functional; settings: A-375, 24 h
In short: (§1)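 HEP-3B or A-375 cells were grown in DMEM with 10% FBS, 5% HBSS, penicillin, streptomycin and amphotericin B at 37 C and 5% CO2. Cells were seeded at 2 × 10^4 per well and preincubated for 24 h. They were then exposed to ten 1:3 serial dilutions from a top concentration of 100, made from 2% DMSO stocks. MTT was added for 3 h, formazan was dissolved in DMSO, and A550 was read. Wells were run in triplicate across three independent experiments. IC50 came from dose-response curves.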

A-375 [3] = test: Antiproliferative activity against human A375 cells at 0.02 ug/ml for 24 hrs by MTT assay; type: functional; settings: A-375, 24 h; in short: as §1
A-375 [4] = test: Antiproliferative activity against human A375 cells at 0.05 ug/ml for 24 hrs by MTT assay; type: functional; settings: A-375, 24 h; in short: as §1
A-375 [5] = test: Antiproliferative activity against human A375 cells at 0.14 ug/ml for 24 hrs by MTT assay; type: functional; settings: A-375, 24 h; in short: as §1
A-375 [6] = test: Antiproliferative activity against human A375 cells at 0.41 ug/ml for 24 hrs by MTT assay; type: functional; settings: A-375, 24 h; in short: as §1
A-375 [7] = test: Antiproliferative activity against human A375 cells at 1.23 ug/ml for 24 hrs by MTT assay; type: functional; settings: A-375, 24 h; in short: as §1
A-375 [8] = test: Antiproliferative activity against human A375 cells at 3.7 ug/ml for 24 hrs by MTT assay; type: functional; settings: A-375, 24 h; in short: as §1
A-375 [9] = test: Antiproliferative activity against human A375 cells at 11.11 ug/ml for 24 hrs by MTT assay; type: functional; settings: A-375, 24 h; in short: as §1
A-375 [10] = test: Antiproliferative activity against human A375 cells at 33.33 ug/ml for 24 hrs by MTT assay; type: functional; settings: A-375, 24 h; in short: as §1
A-375 [11] = test: Antiproliferative activity against human A375 cells at 100 ug/ml for 24 hrs by MTT assay; type: functional; settings: A-375, 24 h; in short: as §1
[12] = Antiproliferative activity against human Hep3B cells at 0.01 ug/ml for 24 hrs by MTT assay; type: functional, Hep 3B2; in short: as §1
[13] = Antiproliferative activity against human Hep3B cells at 0.02 ug/ml for 24 hrs by MTT assay; type: functional, Hep 3B2; in short: as §1
[14] = Antiproliferative activity against human Hep3B cells at 0.05 ug/ml for 24 hrs by MTT assay; type: functional, Hep 3B2; in short: as §1
[15] = Antiproliferative activity against human Hep3B cells at 0.14 ug/ml for 24 hrs by MTT assay; type: functional, Hep 3B2; in short: as §1
[16] = Antiproliferative activity against human Hep3B cells at 0.41 ug/ml for 24 hrs by MTT assay; type: functional, Hep 3B2; in short: as §1
[17] = Antiproliferative activity against human Hep3B cells at 1.23 ug/ml for 24 hrs by MTT assay; type: functional, Hep 3B2; in short: as §1
[18] = Antiproliferative activity against human Hep3B cells at 3.7 ug/ml for 24 hrs by MTT assay; type: functional, Hep 3B2; in short: as §1
[19] = Antiproliferative activity against human Hep3B cells at 11.11 ug/ml for 24 hrs by MTT assay; type: functional, Hep 3B2; in short: as §1
[20] = Antiproliferative activity against human Hep3B cells at 33.33 ug/ml for 24 hrs by MTT assay; type: functional, Hep 3B2; in short: as §1
[21] = Antiproliferative activity against human Hep3B cells at 100 ug/ml for 24 hrs by MTT assay; type: functional, Hep 3B2; in short: as §1
A-375 (human melanoma) = test: Antiproliferative activity against human A375 cells for 24 hrs by MTT assay; settings: A-375, 24 h
HEP-3B (human hepatoma) = test: Antiproliferative activity against human Hep3B cells for 24 hrs by MTT assay

Row | Structure (SMILES) | inhibition at 0.01 µg/mL (A-375 [2]) | inhibition at 0.02 µg/mL (A-375 [3]) | inhibition at 0.05 µg/mL (A-375 [4]) | inhibition at 0.14 µg/mL (A-375 [5]) | inhibition at 0.41 µg/mL (A-375 [6]) | inhibition at 1.23 µg/mL (A-375 [7]) | inhibition at 3.7 µg/mL (A-375 [8]) | inhibition at 11.11 µg/mL (A-375 [9]) | inhibition at 33.33 µg/mL (A-375 [10]) | inhibition at 100 µg/mL (A-375 [11]) | inhibition at 0.01 µg/mL [12] | inhibition at 0.02 µg/mL [13] | inhibition at 0.05 µg/mL [14] | inhibition at 0.14 µg/mL [15] | inhibition at 0.41 µg/mL [16] | inhibition at 1.23 µg/mL [17] | inhibition at 3.7 µg/mL [18] | inhibition at 11.11 µg/mL [19] | inhibition at 33.33 µg/mL [20] | inhibition at 100 µg/mL [21] | also measured
1 | CCOc1ccc2nc(C(=O)Nc3c(F)cc(-c4cccc(F)c4)cc3F)c(C)c(O)c2c1 | 0.23% | 0.68% | 1.02% | 1.54% | 2.05% | 2.96% | 4.56% | 15.3% | 16.3% | 37.9% | -0.5% | -0.32% | -0.04% | 0.01% | 0.26% | 1.03% | 1.56% | 2.03% | 11.2% | 33.2% | Retention_time [1]: 7.2 min; IC50 (A-375 (human melanoma)): > 100 µM; IC50 (HEP-3B (human hepatoma)): > 100 µM
2 | Cc1c(C(=O)Nc2c(F)cc(-c3cccc(F)c3)cc2F)nc2ccc(OC(F)(F)F)cc2c1O | -0.68% | -0.35% | -0.13% | 0.06% | 1.02% | 1.57% | 2.06% | 11.3% | 12.3% | 25.6% | 0.32% | 0.67% | 1.05% | 2.01% | 5.62% | 17.2% | 26.4% | 37.9% | 41.2% | 80.3% | Retention_time [1]: 6.3 min; IC50 (A-375 (human melanoma)): 85.5 µM; IC50 (HEP-3B (human hepatoma)): 38.3 µM
3 | CCc1ccc2nc(C(=O)Nc3c(F)cc(-c4cccc(F)c4)cc3F)c(C)c(C(=O)O)c2c1 | -0.45% | -0.12% | 0.95% | 2.45% | 6.12% | 17.7% | 26.7% | 38.9% | 47.1% | 71.3% | -0.25% | -0.05% | 0% | 0.68% | 1.68% | 4.52% | 15.2% | 27.2% | 36.2% | 64.3% | Retention_time [1]: 6.8 min; IC50 (A-375 (human melanoma)): 16.9 µM; IC50 (HEP-3B (human hepatoma)): 57.8 µM
4 | Cc1c(C(=O)Nc2c(F)cc(-c3cccc(F)c3)cc2F)nc2ccc(F)cc2c1O | -0.35% | -0.13% | 0.05% | 0% | 0.86% | 2.34% | 7.85% | 16.2% | 28.8% | 51.3% | -0.12% | 0.35% | 1.25% | 2.65% | 4.85% | 15.3% | 22.3% | 31.3% | 41.2% | 75.2% | Retention_time [1]: 6.9 min; IC50 (A-375 (human melanoma)): > 100 µM; IC50 (HEP-3B (human hepatoma)): 65.2 µM
5 | Cc1c(C(=O)Nc2ccc(-c3ccccc3)cc2)nc2ccccc2c1O | -0.11% | 0.06% | 1.05% | 1.98% | 2.65% | 4.56% | 17.2% | 26.5% | 34.3% | 52.3% | 0.23% | 1.05% | 1.68% | 3.02% | 9.34% | 14.2% | 21.5% | 38.3% | 46.2% | 84.2% | Retention_time [1]: 6.9 min; IC50 (A-375 (human melanoma)): 37.2 µM; IC50 (HEP-3B (human hepatoma)): 75.5 µM
6 | Cc1c(C(=O)Nc2ccc(-c3ccccc3)cc2)nc2ccccc2c1C(=O)O | -0.35% | 0.12% | 0.87% | 1.56% | 2.38% | 7.65% | 16.3% | 20.3% | 25.6% | 50.3% | -0.68% | -0.35% | -0.12% | 0.03% | 0.98% | 1.25% | 2.31% | 3.25% | 11.2% | 44.4% | Retention_time [1]: 6.8 min; IC50 (A-375 (human melanoma)): 83.5 µM; IC50 (HEP-3B (human hepatoma)): > 100 µM
7 | COc1ccc2nc(C(=O)Nc3c(F)cc(-c4cccc(F)c4)cc3F)c(C)c(C(=O)O)c2c1 | 0.05% | 0.13% | 1.05% | 2.06% | 3.87% | 10.2% | 24.6% | 35.2% | 44.5% | 58.7% | -0.68% | -0.57% | -0.66% | 0.02% | 0.68% | 1.05% | 1.62% | 2.34% | 7.24% | 28.3% | Retention_time [1]: 6.9 min; IC50 (A-375 (human melanoma)): 14.3 µM; IC50 (HEP-3B (human hepatoma)): > 100 µM
8 | Cc1ccc2nc(C(=O)Nc3c(F)cc(-c4cccc(F)c4)cc3F)c(C)c(C(=O)O)c2c1 | -1.05% | 0.02% | 0.35% | 0.98% | 1.53% | 3.65% | 9.25% | 19.2% | 26.3% | 37.3% | 0.36% | 1.05% | 2.11% | 6.34% | 15.2% | 21.3% | 31.3% | 35.6% | 41.2% | 75.2% | Retention_time [1]: 7 min; IC50 (A-375 (human melanoma)): 31.6 µM; IC50 (HEP-3B (human hepatoma)): 26 µM
9 | COc1cccc2c1C(=O)c1c(O)c3c(c(O)c1C2=O)C[C@@](O)(C(=O)CO)C[C@@H]3O[C@H]1C[C@H](N)[C@H](O)[C@H](C)O1 [DOXORUBICIN] | -35.6% | 30.2% | -27.6% | -18.5% | -12.5% | -10.3% | 11.6% | 50.6% | 69.9% | 88.4% | 0.25% | 0.95% | 1.56% | 3.35% | 11.4% | 18.4% | 24.2% | 30.1% | 32.3% | 76.3% | IC50 (A-375 (human melanoma)): 13.2 µM; IC50 (HEP-3B (human hepatoma)): 6.35 µM
10 | Cc1c(-c2ccc(-c3ccccc3F)cc2)nc2ccc(F)cc2c1C(=O)O [BREQUINAR SODIUM] | 0.18% | 1.02% | 2.65% | 3.48% | 18.4% | 26.3% | 33.2% | 46.6% | 59.7% | 74.6% | 0.23% | 0.65% | 2.05% | 4.52% | 15.3% | 21.4% | 34.2% | 46% | 52.3% | 68.3% | IC50 (A-375 (human melanoma)): 10.2 µM; IC50 (HEP-3B (human hepatoma)): 8.1 µM
